Where two headings read alike, the source gives them in different places. Marks after values point to notes of the source that are not given here.
Key:
[1] = target: serotonin 5-HT1A receptor (Homo sapiens, UniProt P08908); type: binding; conditions: human cloned receptor, PDSP
[2] = test system: serotonin 5-HT1A receptor; type: binding, human; conditions: [5-HT1A affinity/other receptor affinity]×100; 5-HT1A 0.6 or 2.2 nM for WAY-100635, 0.9 nM for Mefway
5-HT7 = 5-HT7 (Homo sapiens, UniProt P34969); assay: NIMH PDSP binding affinity, human cloned receptor
Chain of 5-HT7 (P34969 whole entry): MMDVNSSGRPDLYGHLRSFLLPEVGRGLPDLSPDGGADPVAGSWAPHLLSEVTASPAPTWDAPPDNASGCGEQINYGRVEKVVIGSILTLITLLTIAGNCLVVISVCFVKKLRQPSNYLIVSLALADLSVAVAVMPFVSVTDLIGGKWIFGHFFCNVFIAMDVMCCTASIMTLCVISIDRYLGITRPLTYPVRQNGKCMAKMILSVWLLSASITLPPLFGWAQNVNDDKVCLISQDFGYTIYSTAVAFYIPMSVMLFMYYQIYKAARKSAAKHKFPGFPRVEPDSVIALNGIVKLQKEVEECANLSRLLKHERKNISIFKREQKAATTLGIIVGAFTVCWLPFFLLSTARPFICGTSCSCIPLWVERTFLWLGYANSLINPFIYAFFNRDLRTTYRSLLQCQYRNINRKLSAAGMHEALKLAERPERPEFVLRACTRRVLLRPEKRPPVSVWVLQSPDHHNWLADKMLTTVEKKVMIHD

5-HT2B = 5-HT2B (Homo sapiens, UniProt P41595); assay: NIMH PDSP binding affinity, human cloned receptor
Chain of 5-HT2B (P41595 whole entry): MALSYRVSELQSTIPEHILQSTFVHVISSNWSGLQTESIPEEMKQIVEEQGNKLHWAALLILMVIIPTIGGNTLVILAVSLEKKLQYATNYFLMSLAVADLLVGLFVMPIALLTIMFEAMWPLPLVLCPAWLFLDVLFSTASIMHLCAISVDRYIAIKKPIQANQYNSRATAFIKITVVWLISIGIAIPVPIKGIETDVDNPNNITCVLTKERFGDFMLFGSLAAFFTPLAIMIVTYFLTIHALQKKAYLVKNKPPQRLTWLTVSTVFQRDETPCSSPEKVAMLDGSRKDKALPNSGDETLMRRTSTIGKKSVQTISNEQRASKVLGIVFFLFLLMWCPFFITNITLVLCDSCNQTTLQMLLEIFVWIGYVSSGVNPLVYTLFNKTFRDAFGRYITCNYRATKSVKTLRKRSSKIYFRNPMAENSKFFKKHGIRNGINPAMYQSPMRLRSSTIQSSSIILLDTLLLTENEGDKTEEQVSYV

α1B = α1B (Homo sapiens, UniProt P35368); assay: NIMH PDSP binding affinity, human cloned receptor
Chain of α1B (P35368 whole entry): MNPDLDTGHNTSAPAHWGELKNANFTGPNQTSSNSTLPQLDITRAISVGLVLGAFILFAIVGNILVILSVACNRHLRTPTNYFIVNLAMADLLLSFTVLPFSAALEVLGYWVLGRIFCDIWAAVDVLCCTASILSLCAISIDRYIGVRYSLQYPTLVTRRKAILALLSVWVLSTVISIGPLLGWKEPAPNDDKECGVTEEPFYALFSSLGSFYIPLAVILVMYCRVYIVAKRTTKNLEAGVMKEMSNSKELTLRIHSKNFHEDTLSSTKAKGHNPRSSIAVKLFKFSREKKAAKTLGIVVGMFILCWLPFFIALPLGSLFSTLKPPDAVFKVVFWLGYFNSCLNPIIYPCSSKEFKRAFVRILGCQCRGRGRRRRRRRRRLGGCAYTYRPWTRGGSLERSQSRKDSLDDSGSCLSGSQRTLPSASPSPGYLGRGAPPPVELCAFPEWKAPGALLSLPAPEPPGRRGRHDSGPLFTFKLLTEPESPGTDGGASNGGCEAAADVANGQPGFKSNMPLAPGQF

dopamine D4 = dopamine D4 (Homo sapiens, UniProt P21917); assay: NIMH PDSP binding affinity, human cloned receptor
Chain of dopamine D4 (P21917 whole entry): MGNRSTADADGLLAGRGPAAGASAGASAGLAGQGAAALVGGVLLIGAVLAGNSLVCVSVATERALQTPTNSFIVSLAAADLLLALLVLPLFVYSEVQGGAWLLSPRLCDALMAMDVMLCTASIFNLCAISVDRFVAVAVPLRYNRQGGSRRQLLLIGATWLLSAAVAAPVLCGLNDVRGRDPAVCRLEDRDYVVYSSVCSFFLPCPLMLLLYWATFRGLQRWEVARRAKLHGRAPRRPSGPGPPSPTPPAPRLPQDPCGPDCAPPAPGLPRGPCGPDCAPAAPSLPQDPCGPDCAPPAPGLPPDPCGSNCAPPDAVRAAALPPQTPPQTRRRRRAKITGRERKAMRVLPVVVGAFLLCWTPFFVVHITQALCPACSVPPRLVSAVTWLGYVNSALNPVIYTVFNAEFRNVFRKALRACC

D3 subtype = D3 subtype (Homo sapiens, UniProt P35462); assay: NIMH PDSP binding affinity, human cloned receptor; conditions: read-out: Affinity, D3 subtype
Chain of D3 subtype (P35462 whole entry): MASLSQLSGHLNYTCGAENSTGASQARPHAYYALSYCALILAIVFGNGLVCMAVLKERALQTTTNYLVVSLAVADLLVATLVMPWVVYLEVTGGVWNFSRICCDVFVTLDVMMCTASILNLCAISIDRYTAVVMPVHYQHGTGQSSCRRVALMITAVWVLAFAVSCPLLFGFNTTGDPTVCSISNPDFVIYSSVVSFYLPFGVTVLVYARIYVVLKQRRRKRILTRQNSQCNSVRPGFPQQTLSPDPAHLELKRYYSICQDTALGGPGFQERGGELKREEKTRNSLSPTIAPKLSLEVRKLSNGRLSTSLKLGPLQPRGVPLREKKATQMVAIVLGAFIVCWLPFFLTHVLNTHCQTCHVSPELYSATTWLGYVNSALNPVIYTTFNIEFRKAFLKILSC

D1 = D1 (Homo sapiens, UniProt P21728); assay: NIMH PDSP binding affinity, human cloned receptor; conditions: D1-like receptors
Chain of D1 (P21728 whole entry): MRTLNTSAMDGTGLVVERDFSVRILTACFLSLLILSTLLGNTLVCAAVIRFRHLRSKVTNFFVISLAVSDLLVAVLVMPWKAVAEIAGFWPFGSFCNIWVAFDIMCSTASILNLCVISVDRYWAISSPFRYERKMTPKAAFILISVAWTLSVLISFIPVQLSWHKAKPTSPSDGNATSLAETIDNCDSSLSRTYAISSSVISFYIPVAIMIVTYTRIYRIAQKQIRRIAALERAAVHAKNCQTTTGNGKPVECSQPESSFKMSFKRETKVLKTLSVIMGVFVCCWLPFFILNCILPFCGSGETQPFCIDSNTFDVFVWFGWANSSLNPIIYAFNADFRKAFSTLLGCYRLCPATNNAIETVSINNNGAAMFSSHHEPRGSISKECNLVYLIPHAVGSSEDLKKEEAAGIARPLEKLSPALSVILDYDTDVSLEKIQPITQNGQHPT

[3] = test system: all other human-cloned receptor subtypes tested; assay: NIMH PDSP screening of the remaining panel; type: binding
5-HT1A receptors [4] = target: T1, 5-HT1A receptors (Homo sapiens, UniProt P08908); assay: In vitro autoradiography of 18F-Mefway, human postmortem hippocampus sections; type: binding
T1 sequence (P08908 1-422): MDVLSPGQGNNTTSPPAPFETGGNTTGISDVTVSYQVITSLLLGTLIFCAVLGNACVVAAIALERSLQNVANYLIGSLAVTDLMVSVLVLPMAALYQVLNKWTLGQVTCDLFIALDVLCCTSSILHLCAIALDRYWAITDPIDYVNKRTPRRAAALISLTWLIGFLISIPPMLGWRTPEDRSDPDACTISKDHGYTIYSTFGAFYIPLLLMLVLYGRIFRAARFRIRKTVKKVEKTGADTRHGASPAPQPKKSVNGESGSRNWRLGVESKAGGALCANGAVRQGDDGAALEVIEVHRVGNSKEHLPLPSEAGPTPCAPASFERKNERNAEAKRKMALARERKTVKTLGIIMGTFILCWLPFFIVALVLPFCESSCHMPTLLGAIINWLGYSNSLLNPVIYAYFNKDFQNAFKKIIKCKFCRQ
How it was run: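 Dog tissue: unfixed beagle brain (4.5–15.4 yr), stored at −80 °C, cut as 10 µm hemi-coronal slices with hippocampus and cortex. Human tissue: postmortem hippocampus (PMI 3.8–5.8 h), cut at 7 µm. Slices preincubated in 50 mM Tris-HCl pH 7.4 for 10 min at room temperature, then incubated with 37–185 kBq/mL tracer at 37 °C for 1 h. […] Two 1-min ice-cold buffer washes, then 24 h phosphor-screen exposure. Binding read as DLU/mm².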

5-HT1A receptors [5] = target: T2, 5-HT1A receptors (Rattus norvegicus, UniProt P19327); conditions: 90 mins post-injection, cited from earlier work
T2 sequence (P19327 1-422): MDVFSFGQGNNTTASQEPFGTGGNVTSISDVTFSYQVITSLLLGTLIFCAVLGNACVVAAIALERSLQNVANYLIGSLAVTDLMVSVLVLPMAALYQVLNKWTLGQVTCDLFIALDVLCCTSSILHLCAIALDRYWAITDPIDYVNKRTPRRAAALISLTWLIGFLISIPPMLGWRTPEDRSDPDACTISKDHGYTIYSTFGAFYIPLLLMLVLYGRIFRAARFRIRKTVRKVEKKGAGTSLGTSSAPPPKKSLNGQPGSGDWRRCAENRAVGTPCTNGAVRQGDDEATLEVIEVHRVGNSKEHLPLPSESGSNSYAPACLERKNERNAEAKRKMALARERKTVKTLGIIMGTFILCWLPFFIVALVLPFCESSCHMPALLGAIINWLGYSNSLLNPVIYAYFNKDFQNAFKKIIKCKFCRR

5-HT1A receptors [6] = conditions: cited from earlier work
5-HT1A receptors [7] = target: T1, 5-HT1A receptors; conditions: ref Hillmer et al., 2014, cited from earlier work; for HP/CB PET ratio / Brain Uptake: human; for HP/CB PET ratio: 90 mins post-injection; for Brain Uptake: initial, 1–2 min post-injection
[8] = human plasma; ref Hillmer et al., 2014; cited from earlier work
[9] = rhesus monkey; ref Wooten et al., 2013; cited from earlier work
[10] = [5-HT1A affinity/other receptor affinity]×100, 5-HT1A 0.6 or 2.2 nM for WAY-100635, 0.9 nM for Mefway

SMILES: COc1ccccc1N1CCN(CCN(C(=O)C2CCC(CF)CC2)c2ccccn2)CC1 (stereo not drawn) [Mefway]
- Binding affinity, Ki, 5-HT1A [1]: subnanomolar affinity
- Ki ([1]; read-out: Binding affinity, Ki, 5-HT1A): 0.9 nM
- % human 5HT1A Selectivity, 5-HT1A [2]: 100%
- % human 5HT1A Selectivity, 5-HT7 (5-HT7; [10]): 0.30%
- Ki (5-HT7; read-out: Binding affinity, Ki, 5-HT7, human cloned receptor, PDSP): 297 nM
- % human 5HT1A Selectivity, 5-HT2B (5-HT2B; [10]): 0.35%
- Ki (5-HT2B; read-out: Binding affinity, Ki, 5-HT2B, human cloned receptor, PDSP): 260 nM
- % human 5HT1A Selectivity, α1B (α1B; [10]): 0.18%
- Ki (α1B; read-out: Binding affinity, Ki, α1B, human cloned receptor, PDSP): 505 nM
- % human 5HT1A Selectivity, D4 (dopamine D4; [10]): 0.71%
- Ki (dopamine D4; read-out: Binding affinity, Ki, D4, human cloned receptor, PDSP): 126 nM
- Ki (D3 subtype): 139 nM
- Affinity, D1 subtype (D1): very poor affinities
- Affinity, other adrenergic receptor subtypes ([3]; adrenergic subtypes other than α1A and α1D): poor affinities
- Affinity, all other receptor subtypes tested in section 2.3 ([3]; at 10 μM concentration, significant = > 50% inhibition): did not exhibit significant affinity
- Affinity, other serotonin receptor subtypes ([3]; serotonin subtypes other than 5-HT1A, 5-HT7, 5-HT2B): did not show significant affinities
- Ratio of hippocampus versus white matter, autoradiography (5-HT1A receptors [4]; human hippocampus sections): 13
- Binding displaced in hippocampus and cortex (5-HT1A receptors [4]; in the presence of 10 μM of WAY-100635, human (all the species)): > 95%
- HP/CB PET ratio (5-HT1A receptors [5]; ref Saigal et al., 2013, listed as 18F-Mefway): 10
- HP/CB PET ratio (5-HT1A receptors [5]; ref Saigal et al., 2013): 10 ^g
- Raphe ratio with respect to cerebellum (5-HT1A receptors [6]; monkey, higher resolution P4 scanner, ref Wooten et al., 2011b): greater than 3
- HP/CB PET ratio (5-HT1A receptors [6]; monkey, 90 mins post-injection, ref Saigal et al., 2006, Wooten et al., 2011b): 10 ^f
- Raphe BPND (5-HT1A receptors [6]; monkey, ref Wooten et al., 2011b): greater than 3
- Raphe ratio with respect to cerebellum (5-HT1A receptors [6]; monkeys, EXACT HR+ PET scanner, ref Saigal et al., 2006): approximately 2
- Raphe to cerebellum ratio (5-HT1A receptors [6]; monkeys, scanner not stated (abstract)): approximately 3
- Adverse or pharmacologic effects in human subjects (5-HT1A receptors [7]; approximately 185 MBq bolus, 6 subjects): no adverse or clinically detectable pharmacologic effects
- Binding potential HP, BPND (5-HT1A receptors [7]; human hippocampus): 2.7 ^i
- HP/CB PET ratio (5-HT1A receptors [7]): 4 ^i
- HP/CB PET ratio (5-HT1A receptors [7]; listed as 18F-Mefway): 4
- Brain Uptake (5-HT1A receptors [7]): 0.002 ^e %ID/cc
- Brain Uptake (5-HT1A receptors [7]; listed as 18F-Mefway): 0.002 %ID/cc
- Free Fraction in plasma [8]: 5% ^j
- Free Fraction in plasma [9]: 15% ^j
